Among the data in ChEMBL document CHEMBL1240468, “Regioselective hydrostannation of diarylalkynes directed by a labile ortho bromine atom: an easy access to stereodefined triarylolefins, hybrids of combretastatin A-4 and isocombretastatin A-4” (Eur J Med Chem, 2010) are IC50 values, retold here.

A word on the IC50: it is the midpoint of a concentration-inhibition curve.

The nature of assay [1]: Inhibition of sheep brain tubulin microtubule assembly by turbidimetry assay. The arrangement: species or system Ovis aries. In short, it runs like this: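 Sheep brain tubulin purified by two assembly–disassembly cycles, about 2–3 mg/mL in 0.1 M MES, 0.5 mM MgCl2, 1 mM EGTA, 1 mM GTP, pH 6.6. Compounds in DMSO; incubation 10 min at 37 °C, then 5 min at 0 °C. Assembly followed continuously by turbidity at 350 nm at 37 °C.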

A further assay deals with HCT-116. Kind of assay: Cytotoxicity against human HCT116 cells after 72 hrs. It is filed as functional, cell-based. Particulars: HCT-116, 72 h; call rule not given here. In short, it runs like this: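 Cells seeded at 5 × 10³ per well in growth medium, cultured 24 h, then given compound in DMSO (under 0.1% final). After 72 h incubation, resazurin added for 2 h and fluorescence read (excitation 560 nm). IC50 taken as concentration reducing cell growth by 50% after 72 h treatment.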

Take `COc1ccc(/C=C(/c2ccc(C)cc2)c2cc(OC)c(OC)c(OC)c2)cc1O`: the concentration for half-maximal inhibition (IC50) result in assay [1] was “Not Active”; with HCT-116 it was 3 µM.

Turning to `COCOc1cc(/C=C(/c2ccc(OC)c(OCOC)c2)c2cc(OC)c(OC)c(OC)c2Br)ccc1OC`, the IC50 is 8 µM in assay [1] (read-out: IC50) and over 10 µM with HCT-116.

Consider `COc1ccc(/C=C(/c2ccc(OC)cc2)c2cc(OC)c(OC)c(OC)c2Br)cc1`, for which the results for the IC50 result (in assay [1]; in the assay on HCT-116) were “Not Active” and over 10 µM, respectively.

For `COc1ccc(/C=C(/c2ccc(OC)c(O)c2)c2cc(OC)c(OC)c(OC)c2)cc1O`, the IC50 turned out to be 8.5 µM in assay [1] (read-out: IC50) and 5 µM in the assay with HCT-116.

Consider `COc1ccc(/C(=C\c2cc(OC)c(OC)c(OC)c2)c2cc(OC)c(OC)c(OC)c2)cc1`, for which the results for the IC50 result (in assay [1]; with HCT-116) were “Not Active” and over 10 µM, respectively.

As for `COc1ccc(/C(=C/c2ccc(OC)c(O)c2)c2cc(OC)c(OC)c(OC)c2)cc1`, the concentration for half-maximal inhibition (IC50) in assay [1] (read-out: IC50) is 7.8 µM; with HCT-116 it was over 10 µM.

With `C=C(c1ccc(OC)c(O)c1)c1cc(OC)c(OC)c(OC)c1`, the IC50 was determined as 2.1 µM in assay [1] (read-out: IC50) and 0.002 µM with HCT-116.

Regarding `COc1ccc(/C(=C\c2cc(OC)c(OC)c(OC)c2)c2cc(OC)c(OC)c(OC)c2)c(Br)c1`, the figures for the 50% inhibitory concentration (IC50) result (in assay [1]; with HCT-116) were “Not Active” and over 10 µM, respectively.

Consider `COc1ccc(/C=C(\c2ccc(OC)cc2)c2cc(OC)c(OC)c(OC)c2)cc1`, for which the IC50 was 8.1 µM in assay [1] (read-out: IC50) and over 10 µM with HCT-116.

`COc1ccc(/C=C\c2cc(OC)c(OC)c(OC)c2)cc1O` [COMBRETASTATIN A4] showed a half-inhibitory concentration (IC50) with HCT-116 of 0.002 µM.

Take `COc1ccc(/C=C(/c2ccc(OC)c(F)c2)c2cc(OC)c(OC)c(OC)c2)cc1O`: the IC50 result is “Not Active” in assay [1] and 8 µM in the assay on HCT-116.

Regarding `COc1ccc(/C=C(\c2cc(OC)c(OC)c(OC)c2)c2ccc3ccccc3c2)cc1O`, the IC50 result in assay [1] was “Not Active”; with HCT-116, 8 µM.

As to `COc1ccc(/C=C(/c2ccc(OC)cc2)c2cc(OC)c(OC)c(OC)c2)cc1`, the values for the IC50 (in assay [1] (read-out: IC50); in the assay with HCT-116) were 8 µM and over 10 µM, respectively.

For `COc1ccc(/C(=C/c2ccc(OC)c(O[Si](C)(C)C(C)(C)C)c2)c2cc(OC)c(OC)c(OC)c2Br)cc1`, the IC50 entry in assay [1] was “Not Active”; in the assay with HCT-116 it was over 10 µM.
